Measurements reported in ChEMBL document CHEMBL4138150, “Quinoline derivatives bearing pyrazole moiety: Synthesis and biological evaluation as possible antibacterial and antifungal agents” (2018).
Values after ≈ are worked out from the molar mass of the structure shown.

Tests used:
Staphylococcus aureus [1] = experiment: Antimicrobial activity against Staphylococcus aureus RCMB 010027 assessed as diameter of zone inhibition at 5 mg/ml after 24 hrs by agar well diffusion assay; type: functional; conditions: RCMB 010027, 24 h, read-out: DIZ
Method in brief: (§1)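 Agar well diffusion: 100 µL of 1 x10^8 CFU/mL bacteria was spread on nutrient agar. 10 mm wells received 100 µL of compound at 5 mg/mL in DMSO, or ampicillin or gentamycin standards at 1 mg/mL. DMSO served as negative control. Plates were incubated 24 h at 37 °C. Inhibition zone diameter (mm) was measured as the mean of triplicates.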

[2] = test system: Staphylococcus epidermidis; experiment: Antimicrobial activity against Staphylococcus epidermidis RCMB 010024 assessed as diameter of zone inhibition at 5 mg/ml after 24 hrs by agar well diffusion assay; type: functional; conditions: RCMB 010024, 24 h, read-out: DIZ; method in brief: as §1
Bacillus subtilis [3] = experiment: Antimicrobial activity against Bacillus subtilis RCMB 010063 assessed as diameter of zone inhibition at 5 mg/ml after 24 hrs by agar well diffusion assay; type: functional; conditions: RCMB 010063, 24 h, read-out: DIZ; method in brief: as §1
Proteus vulgaris [4] = experiment: Antimicrobial activity against Proteus vulgaris RCMB 010085 assessed as diameter of zone inhibition at 5 mg/ml after 24 hrs by agar well diffusion assay; type: functional; conditions: RCMB 010085, 24 h, read-out: DIZ; method in brief: as §1
Klebsiella pneumoniae [5] = experiment: Antimicrobial activity against Klebsiella pneumoniae RCMB 010093 assessed as diameter of zone inhibition at 5 mg/ml after 24 hrs by agar well diffusion assay; type: functional; conditions: RCMB 010093, 24 h, read-out: DIZ; method in brief: as §1
Shigella flexneri [6] = experiment: Antimicrobial activity against Shigella flexneri RCMB 0100542 assessed as diameter of zone inhibition at 5 mg/ml after 24 hrs by agar well diffusion assay; type: functional; conditions: RCMB 0100542, 24 h, read-out: DIZ; method in brief: as §1
Aspergillus fumigatus [7] = experiment: Antimicrobial activity against Aspergillus fumigatus RCMB 02564 assessed as diameter of zone inhibition at 5 mg/ml after 72 hrs by agar well diffusion assay; type: functional; conditions: RCMB 02564, 72 h, read-out: DIZ
Method in brief: (§2)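 Fungi (1 x10^6 CFU/mL, 100 µL) were spread on Sabouraud dextrose agar. 10 mm wells were loaded with 100 µL of test solution at 5 mg/mL in DMSO, or amphotericin B standard at 1 mg/mL. A DMSO negative control was included. Plates were incubated 72 h at 28 °C. Inhibition zone diameter (mm) was recorded as the average of triplicate runs.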

Aspergillus clavatus [8] = experiment: Antimicrobial activity against Aspergillus clavatus RCMB 02593 assessed as diameter of zone inhibition at 5 mg/ml after 72 hrs by agar well diffusion assay; type: functional; conditions: RCMB 02593, 72 h, read-out: DIZ; method in brief: as §2
Candida albicans [9] = experiment: Antimicrobial activity against Candida albicans RCMB 05035 assessed as diameter of zone inhibition at 5 mg/ml after 72 hrs by agar well diffusion assay; type: functional; conditions: RCMB 05035, 72 h, read-out: DIZ; method in brief: as §2
Staphylococcus aureus [10] = experiment: Antimicrobial activity against Staphylococcus aureus RCMB 010027 after overnight incubation by macro-tube dilution technique; type: functional
Method in brief: (§3)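 Macro-tube twofold dilution following NCCLS guidance, run in nutrient broth. The first tube held 10 mg compound in 2.0 mL DMSO and was serially halved 1:1 into 1.0 mL broth through tube 14; tube 15 was the control. The inoculum was suspended to turbidity in 5.0 mL broth, 0.2 mL was diluted into 40 mL, and 1.0 mL was added per tube. Tubes were incubated overnight at 37 °C. MIC was the lowest concentration with no growth.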

[11] = test system: Staphylococcus epidermidis; experiment: Antimicrobial activity against Staphylococcus epidermidis RCMB 010024 after overnight incubation by macro-tube dilution technique; type: functional; method in brief: as §3
Bacillus subtilis [12] = experiment: Antimicrobial activity against Bacillus subtilis RCMB 010063 after overnight incubation by macro-tube dilution technique; type: functional; method in brief: as §3
Proteus vulgaris [13] = experiment: Antimicrobial activity against Proteus vulgaris RCMB 010085 after overnight incubation by macro-tube dilution technique; type: functional; method in brief: as §3
Klebsiella pneumoniae [14] = experiment: Antimicrobial activity against Klebsiella pneumoniae RCMB 010093 after overnight incubation by macro-tube dilution technique; type: functional; method in brief: as §3
Shigella flexneri [15] = experiment: Antimicrobial activity against Shigella flexneri RCMB 0100542 after overnight incubation by macro-tube dilution technique; type: functional; method in brief: as §3
Aspergillus fumigatus [16] = experiment: Antimicrobial activity against Aspergillus fumigatus RCMB 02564 after 72 hrs by macro-tube dilution technique; type: functional; conditions: RCMB 02564, 72 h
Method in brief: (§4)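 Twofold macro-tube dilution following NCCLS guidance, run in malt extract broth. 10 mg compound in 2.0 mL DMSO in tube 1 was serially diluted 1:1 through tube 14 into 1.0 mL broth; tube 15 was the control. Culture was suspended to turbidity in 5.0 mL broth, 0.2 mL was diluted into 40 mL, and 1.0 mL was added per tube. Incubation was 72 h at 30 °C. MIC was the lowest concentration with no growth.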

Aspergillus clavatus [17] = experiment: Antimicrobial activity against Aspergillus clavatus RCMB 02593 after 72 hrs by macro-tube dilution technique; type: functional; conditions: RCMB 02593, 72 h; method in brief: as §4
Candida albicans [18] = experiment: Antimicrobial activity against Candida albicans RCMB 05035 after 72 hrs by macro-tube dilution technique; type: functional; conditions: RCMB 05035, 72 h; method in brief: as §4
Shigella flexneri [19] = experiment: Potency index, ratio of Gentamycin IC50 to compound IC50 for Shigella flexneri RCMB 0100542; type: functional
Aspergillus clavatus [20] = experiment: Potency index, ratio of Amphotericin B IC50 to compound IC50 for Aspergillus clavatus RCMB 02593; type: functional
Proteus vulgaris [21] = experiment: Potency index, ratio of Gentamycin IC50 to compound IC50 for Proteus vulgaris RCMB 010085; type: functional
Candida albicans [22] = experiment: Potency index, ratio of Amphotericin B IC50 to compound IC50 for Candida albicans RCMB 05035; type: functional
Staphylococcus aureus [23] = experiment: Antimicrobial activity against Staphylococcus aureus RCMB 010027 assessed as diameter of zone inhibition at 1 mg/ml after 24 hrs by agar well diffusion assay; type: functional; conditions: RCMB 010027, 24 h, read-out: DIZ
[24] = test system: Staphylococcus epidermidis; experiment: Antimicrobial activity against Staphylococcus epidermidis RCMB 010024 assessed as diameter of zone inhibition at 1 mg/ml after 24 hrs by agar well diffusion assay; type: functional; conditions: RCMB 010024, 24 h, read-out: DIZ
Bacillus subtilis [25] = experiment: Antimicrobial activity against Bacillus subtilis RCMB 010063 assessed as diameter of zone inhibition at 1 mg/ml after 24 hrs by agar well diffusion assay; type: functional; conditions: RCMB 010063, 24 h, read-out: DIZ
Aspergillus fumigatus [26] = experiment: Antimicrobial activity against Aspergillus fumigatus RCMB 02564 assessed as diameter of zone inhibition at 1 mg/ml after 72 hrs by agar well diffusion assay; type: functional; conditions: RCMB 02564, 72 h, read-out: DIZ
Aspergillus clavatus [27] = experiment: Antimicrobial activity against Aspergillus clavatus RCMB 02593 assessed as diameter of zone inhibition at 1 mg/ml after 72 hrs by agar well diffusion assay; type: functional; conditions: RCMB 02593, 72 h, read-out: DIZ
Candida albicans [28] = experiment: Antimicrobial activity against Candida albicans RCMB 05035 assessed as diameter of zone inhibition at 1 mg/ml after 72 hrs by agar well diffusion assay; type: functional; conditions: RCMB 05035, 72 h, read-out: DIZ
Proteus vulgaris [29] = experiment: Antimicrobial activity against Proteus vulgaris RCMB 010085 assessed as diameter of zone inhibition at 1 mg/ml after 24 hrs by agar well diffusion assay; type: functional, organism-based
Method in brief: (§5)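 Agar well diffusion on nutrient agar spread with 100 µL of bacterial suspension at 1 x10^8 CFU/mL. Wells 10 mm wide were loaded with 100 µL of solution: test compounds at 5 mg/mL in DMSO, ampicillin or gentamycin standards at 1 mg/mL, DMSO negative control. Plates were incubated 24 h at 37 °C, and inhibition zone diameter (mm) was averaged over triplicates.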

Klebsiella pneumoniae [30] = experiment: Antimicrobial activity against Klebsiella pneumoniae RCMB 010093 assessed as diameter of zone inhibition at 1 mg/ml after 24 hrs by agar well diffusion assay; type: functional, organism-based; method in brief: as §5
Shigella flexneri [31] = experiment: Antimicrobial activity against Shigella flexneri RCMB 0100542 assessed as diameter of zone inhibition at 1 mg/ml after 24 hrs by agar well diffusion assay; type: functional, organism-based; method in brief: as §5
[32] = test system: Staphylococcus epidermidis; experiment: Potency index, ratio of Amphotericin B IC50 to compound IC50 for Staphylococcus epidermidis RCMB 010024; type: functional

Compound | zone of inhibition at 5000 µg/mL (Staphylococcus aureus [1]) | zone of inhibition at 5000 µg/mL [2] | zone of inhibition at 5000 µg/mL (Bacillus subtilis [3]) | zone of inhibition at 5000 µg/mL (Proteus vulgaris [4]) | zone of inhibition at 5000 µg/mL (Klebsiella pneumoniae [5]) | zone of inhibition at 5000 µg/mL (Shigella flexneri [6]) | zone of inhibition at 5000 µg/mL (Aspergillus fumigatus [7]) | zone of inhibition at 5000 µg/mL (Aspergillus clavatus [8]) | zone of inhibition at 5000 µg/mL (Candida albicans [9]) | MIC (Staphylococcus aureus [10]) | MIC [11] | MIC (Bacillus subtilis [12]) | MIC (Proteus vulgaris [13]) | MIC (Klebsiella pneumoniae [14]) | MIC (Shigella flexneri [15]) | MIC (Aspergillus fumigatus [16]) | MIC (Aspergillus clavatus [17]) | MIC (Candida albicans [18]) | also measured
N#Cc1c(-c2ccc(Cl)cc2Cl)nn(-c2ccc3ccccc3n2)c1N | 21.6 mm | 22.3 mm | 25.8 mm | 20.6 mm | 21.6 mm | 23.2 mm | 20.9 mm | 22.3 mm | 24.8 mm | 0.49 µg/mL (≈ 1.29 µM) | 0.49 µg/mL (≈ 1.29 µM) | 0.12 µg/mL (≈ 0.316 µM) | 0.98 µg/mL (≈ 2.58 µM) | 0.49 µg/mL (≈ 1.29 µM) | 0.12 µg/mL (≈ 0.316 µM) | 0.98 µg/mL (≈ 2.58 µM) | 0.49 µg/mL (≈ 1.29 µM) | 0.12 µg/mL (≈ 0.316 µM) | Ratio (Shigella flexneri [19]): 4; Ratio (Aspergillus clavatus [20]): 4; Ratio (Proteus vulgaris [21]): 2; Ratio (Candida albicans [22]): 4
CC1(C)S[C@@H]2[C@H](NC(=O)[C@H](N)c3ccccc3)C(=O)N2[C@H]1C(=O)O [AMPICILLIN] | – | – | – | – | – | – | – | – | – | 0.06 µg/mL (≈ 0.172 µM) | 0.48 µg/mL (≈ 1.37 µM) | 0.007 µg/mL (≈ 0.02 µM) | – | – | – | – | – | – | zone of inhibition at 1000 µg/mL (Staphylococcus aureus [23]): 28.9 mm; zone of inhibition at 1000 µg/mL [24]: 25.4 mm; zone of inhibition at 1000 µg/mL (Bacillus subtilis [25]): 34.6 mm
C[C@@H]1[C@H](O)[C@@H](C)/C=C/C=C/C=C/C=C/C=C/C=C/C=C/[C@H](O[C@@H]2O[C@H](C)[C@@H](O)[C@H](N)[C@@H]2O)C[C@@H]2O[C@](O)(C[C@@H](O)C[C@@H](O)[C@H](O)CC[C@@H](O)C[C@@H](O)CC(=O)O[C@H]1C)C[C@H](O)[C@H]2C(=O)O [AMPHOTERICIN B] | – | – | – | – | – | – | – | – | – | – | – | – | – | – | – | 0.97 µg/mL (≈ 1.05 µM) | 1.95 µg/mL (≈ 2.11 µM) | 0.48 µg/mL (≈ 0.519 µM) | zone of inhibition at 1000 µg/mL (Aspergillus fumigatus [26]): 23.7 mm; zone of inhibition at 1000 µg/mL (Aspergillus clavatus [27]): 21.9 mm; zone of inhibition at 1000 µg/mL (Candida albicans [28]): 26.4 mm
GENTAMICIN | – | – | – | – | – | – | – | – | – | – | – | – | 1.95 µg/mL | 0.24 µg/mL | 0.48 µg/mL | – | – | – | inhibition zone (IZ) (Proteus vulgaris [29]): 23.4 mm; inhibition zone (IZ) (Klebsiella pneumoniae [30]): 26.3 mm; inhibition zone (IZ) (Shigella flexneri [31]): 24.8 mm
COc1ccc(C2CC(c3ccc(Oc4ccc5ccccc5n4)cc3)=NN2c2ccccc2)cc1 (centres undefined) | 29 mm | 26.2 mm | 28.7 mm | 24.5 mm | 26.1 mm | 23.3 mm | 23.5 mm | 22.9 mm | 23.5 mm | 0.24 µg/mL (≈ 0.509 µM) | 0.24 µg/mL (≈ 0.509 µM) | 0.06 µg/mL (≈ 0.127 µM) | 9.9 µg/mL (≈ 21 µM) | 3.9 µg/mL (≈ 8.27 µM) | 0.48 µg/mL (≈ 1.02 µM) | 1.95 µg/mL (≈ 4.14 µM) | 3.9 µg/mL (≈ 8.27 µM) | 0.48 µg/mL (≈ 1.02 µM) | Ratio [32]: 2
